Results reported in ChEMBL document CHEMBL4765234 (J Med Chem, 2016).
Active and inactive are the calls of the source. The rule behind the calls is not given here.

Experiments:
[1] = target: Free fatty acid receptor 1 (Mus musculus) (UniProt Q76JU9); experiment: Agonist activity at Prolink-tagged mouse GPR40 fused with EA-tagged beta-arrestin expressed in human U2OS cells assessed as induction of beta-arrestin recruitment measured after 90 mins by beta-galactosidase based PathHunter assay relative to control; format: cell-based; settings: filed as agonist
Free fatty acid receptor 1 (Mus musculus), sequence (Q76JU9 whole entry, the tested form may be a part): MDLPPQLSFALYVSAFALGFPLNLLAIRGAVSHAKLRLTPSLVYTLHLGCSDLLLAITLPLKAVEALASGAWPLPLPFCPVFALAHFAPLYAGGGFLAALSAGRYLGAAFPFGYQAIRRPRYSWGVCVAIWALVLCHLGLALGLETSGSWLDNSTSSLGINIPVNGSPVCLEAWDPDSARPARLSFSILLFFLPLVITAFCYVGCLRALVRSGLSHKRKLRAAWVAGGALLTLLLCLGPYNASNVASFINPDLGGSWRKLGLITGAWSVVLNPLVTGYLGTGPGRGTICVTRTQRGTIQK
Outline: (§1)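 PathHunter β-gal complementation. Cells were incubated overnight at 5000/well in medium with 1% heat-inactivated FBS. Compound was added as a 20-point 2-fold series from a top final of 100 μM (1% DMSO) for 90 min at 37 °C, followed by detection reagents and chemiluminescence read after 1 h at rt.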

[2] = target: T1, Free fatty acid receptor 1 (Homo sapiens, UniProt O14842); experiment: Agonist activity at human recombinant full length GPR40 overexpressed in human HEK293 cells assessed as increase in inositol phosphate accumulation in presence of terbium cryptate-labeled anti IP1/d2-labelled IP1 measured after 120 mins by HTRF assay relative to AMG837; format: functional, cell-based; settings: filed as agonist
T1 sequence (O14842 whole entry): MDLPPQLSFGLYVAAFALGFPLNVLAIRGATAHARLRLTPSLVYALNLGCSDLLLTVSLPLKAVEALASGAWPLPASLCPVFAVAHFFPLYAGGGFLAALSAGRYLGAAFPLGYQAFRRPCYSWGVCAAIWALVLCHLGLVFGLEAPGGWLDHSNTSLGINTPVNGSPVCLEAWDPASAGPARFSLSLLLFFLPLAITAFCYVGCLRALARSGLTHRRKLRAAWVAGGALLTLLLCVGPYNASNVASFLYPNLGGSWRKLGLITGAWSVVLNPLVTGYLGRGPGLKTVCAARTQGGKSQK
Outline: (§2)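 HEK293 hGPR40 cells (20K/well) were cultured overnight, washed, and held in IP1 stimulation buffer. IP-1 was measured by competitive HTRF immunoassay with terbium cryptate anti-IP1 mAb and d2-labelled IP1.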

[3] = target: T1, Free fatty acid receptor 1; experiment: Agonist activity at human recombinant full-length Prolink-tagged GPR40 fused with EA-tagged beta-arrestin expressed in human HEK293 cells assessed as induction of beta-arrestin recruitment measured after 90 mins by beta-galactosidase based PathHunter assay; format: cell-based; outline: as §1
[4] = target: Free fatty acid receptor 1 (Mus musculus, UniProt Q76JU9); experiment: Agonist activity at Prolink-tagged mouse GPR40 fused with EA-tagged beta-arrestin expressed in human U2OS cells assessed as induction of beta-arrestin recruitment measured after 90 mins by beta-galactosidase based PathHunter assay; format: cell-based; outline: as §1
Free fatty acid receptor 1 (Mus musculus, UniProt Q76JU9), sequence (Q76JU9 whole entry, the tested form may be a part): as the sequence (Q76JU9 whole entry, the tested form may be a part) above

[5] = target: Free fatty acid receptor 1 (Rattus norvegicus, UniProt Q8K3T4); experiment: Agonist activity at Prolink-tagged rat GPR40 fused with EA-tagged beta-arrestin expressed in human U2OS cells assessed as induction of beta-arrestin recruitment measured after 90 mins by beta-galactosidase based PathHunter assay; format: cell-based; outline: as §1
Free fatty acid receptor 1 (Rattus norvegicus, UniProt Q8K3T4), sequence (Q8K3T4 whole entry, the tested form may be a part): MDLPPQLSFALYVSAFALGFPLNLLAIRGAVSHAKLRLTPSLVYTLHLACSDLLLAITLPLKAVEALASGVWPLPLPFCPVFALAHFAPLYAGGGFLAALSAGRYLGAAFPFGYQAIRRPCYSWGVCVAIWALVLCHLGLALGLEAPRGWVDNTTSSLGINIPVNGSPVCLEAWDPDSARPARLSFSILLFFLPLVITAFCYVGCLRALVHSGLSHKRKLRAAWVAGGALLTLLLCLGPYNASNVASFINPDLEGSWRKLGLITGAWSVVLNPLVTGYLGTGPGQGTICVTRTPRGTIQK

[6] = target: T1, Free fatty acid receptor 1; experiment: Agonist activity at human recombinant full length GPR40 overexpressed in human HEK293 cells assessed as increase in intracellular calcium level measured over 3 mins by calcium 4 dye based FLIPR assay; format: functional, cell-based
Outline: (§3)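 HEK293 cells overexpressing hGPR40 (25K/well) were cultured overnight in DMEM/F12 with 0.2% FBS and geneticin. Compound was tested at 40 μM–0.1 nM final (20-point, 1% DMSO), and FLIPR fluorescence was read over 3 min.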

[7] = Protein binding in plasma (unknown origin) by equilibrium dialysis method; format: ADME, cell-free; settings: human, read-out: PPB
Outline: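 Plasma protein binding measured by equilibrium dialysis.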

[8] = target: Free fatty acid receptor 1 (Rattus norvegicus) (UniProt Q8K3T4); experiment: Agonist activity at Prolink-tagged rat GPR40 fused with EA-tagged beta-arrestin expressed in human U2OS cells assessed as induction of beta-arrestin recruitment measured after 90 mins by beta-galactosidase based PathHunter assay relative to control; format: cell-based; settings: filed as agonist; outline: as §1
Free fatty acid receptor 1 (Rattus norvegicus), sequence (Q8K3T4 whole entry, the tested form may be a part): as above

[9] = target: T2, Peroxisome proliferator-activated receptor gamma (Homo sapiens) (UniProt P37231); experiment: Displacement of [3H]-[…] from PPARgamma (unknown origin) expressed in baculovirus infected Sf9 insect cells upto 30 uM measured after 10 hrs by microbeta scintillation counting analysis; settings: dose microM <=30, time 10.0 hrs
T2 sequence (whole entry): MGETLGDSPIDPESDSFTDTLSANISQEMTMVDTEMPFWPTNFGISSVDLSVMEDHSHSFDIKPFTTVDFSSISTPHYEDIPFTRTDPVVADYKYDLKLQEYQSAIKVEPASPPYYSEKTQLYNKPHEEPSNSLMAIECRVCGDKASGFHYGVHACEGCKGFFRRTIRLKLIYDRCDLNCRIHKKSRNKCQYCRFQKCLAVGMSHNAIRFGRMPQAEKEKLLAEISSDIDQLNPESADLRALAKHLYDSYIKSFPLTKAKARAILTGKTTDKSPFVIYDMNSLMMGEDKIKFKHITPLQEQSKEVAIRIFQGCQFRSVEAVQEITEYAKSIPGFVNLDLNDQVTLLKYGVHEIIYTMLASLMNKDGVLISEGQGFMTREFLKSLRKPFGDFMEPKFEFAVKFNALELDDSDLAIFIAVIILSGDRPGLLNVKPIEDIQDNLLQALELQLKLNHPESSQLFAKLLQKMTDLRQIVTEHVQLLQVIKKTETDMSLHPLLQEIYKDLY
Outline: (§4)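 Scintillation proximity assay. Sf9 lysates with baculovirus-expressed PPARα (0.3 μg), PPARδ (0.5 μg) or PPARγ (1.25 μg), each with RXRα, were bound via biotinylated DR2 oligo (0.126 nM) to streptavidin yttrium silicate beads. Buffer was HEPES pH 7.8 with KCl, MgCl2, DTT, CHAPS, 14% glycerol and salmon sperm DNA. A 3H reference agonist ligand was used, with 11 compound concentrations, for 10 h. Nonspecific binding was defined with 10000 nM unlabeled reference. Ki was derived from IC50.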

[10] = target: T1, Free fatty acid receptor 1; experiment: Agonist activity at human recombinant full length GPR40 overexpressed in human HEK293 cells assessed as increase in inositol phosphate accumulation in presence of terbium cryptate-labeled anti IP1/d2-labelled IP1 measured after 120 mins by HTRF assay; format: functional, cell-based; outline: as §2
[11] = target: T3, Peroxisome proliferator-activated receptor alpha (Homo sapiens) (UniProt Q07869); experiment: Displacement of [3H]-[…] from PPARalpha (unknown origin) expressed in baculovirus infected Sf9 insect cells upto 30 uM measured after 10 hrs by microbeta scintillation counting analysis; settings: dose microM <=30, time 10.0 hrs; outline: as §4
T3 sequence (whole entry): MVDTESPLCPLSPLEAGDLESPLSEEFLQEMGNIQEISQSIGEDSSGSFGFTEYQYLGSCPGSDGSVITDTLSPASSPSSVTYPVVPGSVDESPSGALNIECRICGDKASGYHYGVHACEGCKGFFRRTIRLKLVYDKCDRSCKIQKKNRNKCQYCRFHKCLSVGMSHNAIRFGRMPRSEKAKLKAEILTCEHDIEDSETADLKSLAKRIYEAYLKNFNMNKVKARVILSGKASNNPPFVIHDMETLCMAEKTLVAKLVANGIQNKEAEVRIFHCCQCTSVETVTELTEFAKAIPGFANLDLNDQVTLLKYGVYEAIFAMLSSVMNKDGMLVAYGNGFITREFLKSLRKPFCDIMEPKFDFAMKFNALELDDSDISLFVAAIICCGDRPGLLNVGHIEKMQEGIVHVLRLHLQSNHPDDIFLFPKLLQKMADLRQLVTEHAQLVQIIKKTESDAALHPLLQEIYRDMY

[12] = target: T1, Free fatty acid receptor 1; experiment: Displacement of [3H]-TAK-875 from human recombinant full-length GPR40 expressed in human HEK293 cell membrane incubated for 2 hrs by solid scintillation counting method; format: cell membranes
[13] = target: T1, Free fatty acid receptor 1; experiment: Agonist activity at human recombinant full length GPR40 overexpressed in human HEK293 cells assessed as increase in intracellular calcium level measured over 3 mins by calcium 4 dye based FLIPR assay relative to 100 uM linoleic acid; format: functional, cell-based; settings: filed as agonist; outline: as §3
[14] = target: T1, Free fatty acid receptor 1; experiment: Agonist activity at human recombinant full-length Prolink-tagged GPR40 fused with EA-tagged beta-arrestin expressed in human HEK293 cells assessed as induction of beta-arrestin recruitment measured after 90 mins by beta-galactosidase based PathHunter assay relative to control; format: cell-based; settings: filed as agonist; outline: as §1
[15] = target: T4, Peroxisome proliferator-activated receptor delta (Homo sapiens) (UniProt Q03181); experiment: Displacement of [3H]-[…] from PPARdelta (unknown origin) expressed in baculovirus infected Sf9 insect cells upto 30 uM measured after 10 hrs by microbeta scintillation counting analysis; settings: dose microM <=30, time 10.0 hrs; outline: as §4
T4 sequence (whole entry): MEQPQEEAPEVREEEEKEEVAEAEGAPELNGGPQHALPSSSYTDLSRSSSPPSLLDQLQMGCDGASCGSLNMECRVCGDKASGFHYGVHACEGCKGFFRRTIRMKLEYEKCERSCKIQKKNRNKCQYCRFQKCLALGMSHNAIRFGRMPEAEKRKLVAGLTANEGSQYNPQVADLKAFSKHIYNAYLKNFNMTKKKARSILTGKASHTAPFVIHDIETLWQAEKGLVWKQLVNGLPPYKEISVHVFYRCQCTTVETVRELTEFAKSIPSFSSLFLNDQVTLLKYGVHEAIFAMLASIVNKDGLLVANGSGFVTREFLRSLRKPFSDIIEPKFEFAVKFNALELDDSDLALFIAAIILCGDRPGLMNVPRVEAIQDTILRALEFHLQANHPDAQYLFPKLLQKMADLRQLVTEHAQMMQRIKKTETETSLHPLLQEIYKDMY

Compound | Emax [1] [%] | Emax [2] [%] | EC50 [3] [µM] | EC50 [4] [µM] | EC50 [5] [µM] | EC50 [6] [µM] | fraction unbound [7] | Emax [8] [%] | Activity [9] | EC50 [10] [µM] | Activity [11] | Ki [12] [µM] | Emax [13] [%] | Emax [14] [%] | Activity [15]
CC#C[C@H](CC(=O)O)c1ccc(OCc2ccc(CN3CCC4(C=Cc5ccccc54)CC3)cc2)cc1F | 113 | 160 | 0.68 | 0.12 | 0.42 | 0.44 | < 0.01 | 112 | inactive | 0.19 | inactive | 0.41 | 61 | 102 | inactive
CC#C[C@@H](CC(=O)O)c1ccc(OCc2ccc(CN3CCC4(C=Cc5ccccc54)CC3)c(C(F)(F)F)c2)cc1 | 146 | 255 | 0.0011 | 0.00083 | 0.0011 | 0.02 | < 0.01 | 135 | inactive | 0.0019 | inactive | 0.0011 | 55 | 132 | inactive
CC#C[C@@H](CC(=O)O)c1ccc(OCc2ccc(CN3CCC4(CC3)CN(C(C)C)c3ccccc34)cc2)cc1 | 143 | 343 | 0.0082 | 0.0012 | 0.0021 | 0.024 | < 0.01 | 139 | inactive | 0.011 | inactive | 0.0041 | 46 | 133 | inactive
CC#C[C@@H](CC(=O)O)c1ccc(OCc2nc(C)c(CN3CCC4(C=Cc5ccccc54)CC3)s2)cc1 | 118 | 112 | 0.058 | 0.0038 | 0.017 | 0.011 | < 0.01 | 112 | inactive | 0.01 | inactive | 0.059 | 62 | 114 | inactive
CC#C[C@@H](CC(=O)O)c1ccc(OCc2ccc(CN3CCC4(CC3)CN(c3ccccc3)c3ccccc34)cc2)cc1 | 130 | 226 | 0.0015 | 0.00062 | 0.00083 | 0.021 | < 0.01 | 132 | inactive | 0.0021 | inactive | 0.0015 | 53 | 116 | inactive
CC#C[C@@H](CC(=O)O)c1ccc(OCc2ccc(CN3CCC4(CC3)CN(C)c3c(Cl)cccc34)cc2)cc1 | 141 | 378 | 0.0033 | 0.00059 | 0.00089 | 0.017 | < 0.01 | 138 | inactive | 0.011 | inactive | 0.0035 | 42 | 147 | inactive
O=C(O)CCc1ccc(OCc2ccc(CN3CCC4(C=Cc5ccccc54)CC3)cc2)cc1Cl | 116 | 265 | 0.74 | 0.11 | 0.54 | 0.14 | < 0.01 | 108 | inactive | 0.086 | inactive | 0.2 | 59 | 133 | inactive
CC#C[C@@H](CC(=O)O)c1ccc(OCc2ccc(CN3CCC4(C=Cc5ccccc54)CC3)cc2)cc1F | 120 | 156 | 0.036 | 0.0056 | 0.016 | 0.018 | < 0.01 | 115 | inactive | 0.014 | inactive | 0.013 | 60 | 118 | inactive
CC#C[C@@H](CC(=O)O)c1ccc(OCc2ncc(CN3CCC4(C=Cc5ccccc54)CC3)s2)cc1 | 115 | 129 | 0.084 | 0.0072 | 0.023 | 0.0028 | < 0.01 | 109 | inactive | 0.012 | inactive | 0.13 | 63 | 117 | inactive
CC#C[C@@H](CC(=O)O)c1ccc(OCc2ccc(CN3CCC4(CC3)CC(=O)c3ccccc3O4)cc2)cc1 | 141 | 228 | 0.026 | 0.0021 | 0.0045 | 0.065 | < 0.01 | 159 | inactive | 0.0083 | inactive | 0.016 | 56 | 147 | inactive
